In ChEMBL document CHEMBL1127042, “Molecular size and flexibility as determinants of selectivity in the oxidation of N-methyl-4-phenyl-1,2,3,6-tetrahydropyridine analogs by monoamine oxidase A and B” (J Med Chem, 1993) one finds TN, Ratio and Km data, which are given here for 17 compounds.

Series [1] concerns the target T1, Amine oxidase [flavin-containing] B (Bos taurus, UniProt P56560).
T1 sequence (P56560 whole entry): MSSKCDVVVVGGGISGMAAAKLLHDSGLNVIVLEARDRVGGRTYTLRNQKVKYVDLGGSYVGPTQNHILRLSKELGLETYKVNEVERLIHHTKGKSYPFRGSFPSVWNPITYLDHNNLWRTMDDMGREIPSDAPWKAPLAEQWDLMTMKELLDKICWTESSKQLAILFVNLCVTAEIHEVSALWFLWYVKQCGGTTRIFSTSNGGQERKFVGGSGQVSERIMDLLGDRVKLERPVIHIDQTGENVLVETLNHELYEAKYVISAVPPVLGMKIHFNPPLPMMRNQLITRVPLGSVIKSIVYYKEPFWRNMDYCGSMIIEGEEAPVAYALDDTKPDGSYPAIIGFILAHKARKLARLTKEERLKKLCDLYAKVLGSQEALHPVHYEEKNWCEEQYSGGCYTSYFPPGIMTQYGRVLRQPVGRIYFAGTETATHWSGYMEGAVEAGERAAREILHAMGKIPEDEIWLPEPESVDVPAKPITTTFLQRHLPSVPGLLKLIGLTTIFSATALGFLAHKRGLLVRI
Briefly: Turnover number against MAO B (umol of substrate/min per umol of enzyme). Particulars: cattle. Put shortly: (§1)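 Beef liver MAO B, purified. Initial oxidation rates measured polarographically at 30 °C in sodium phosphate buffer, pH 7.2, with 0.2% (w/v) Brij-35. The reaction was started by adding enzyme, dosed so rates were measurable within 60-120 s. Vmax came from double-reciprocal plots. Turnover number was Vmax per flavin content. Flavin content came from the optical density change on anaerobic reduction by benzylamine.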

Series [2] has as its target T2, Amine oxidase [flavin-containing] A (Homo sapiens, UniProt P21397).
T2 sequence (P21397 whole entry): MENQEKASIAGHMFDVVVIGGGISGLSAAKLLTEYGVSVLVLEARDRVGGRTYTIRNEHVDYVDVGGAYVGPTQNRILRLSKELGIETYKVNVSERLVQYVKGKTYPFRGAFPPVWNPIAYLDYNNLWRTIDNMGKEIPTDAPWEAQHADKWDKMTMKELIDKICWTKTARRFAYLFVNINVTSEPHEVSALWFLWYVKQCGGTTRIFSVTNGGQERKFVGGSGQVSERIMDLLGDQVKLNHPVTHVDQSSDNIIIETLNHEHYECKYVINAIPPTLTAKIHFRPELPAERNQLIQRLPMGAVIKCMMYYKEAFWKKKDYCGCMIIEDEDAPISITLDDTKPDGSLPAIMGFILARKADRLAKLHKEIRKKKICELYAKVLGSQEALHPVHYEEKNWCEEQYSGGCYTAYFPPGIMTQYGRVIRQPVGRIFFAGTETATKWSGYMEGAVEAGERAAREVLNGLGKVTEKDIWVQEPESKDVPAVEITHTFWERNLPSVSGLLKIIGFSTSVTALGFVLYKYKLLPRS
Briefly: Turnover number against MAO A (umol of substrate/min per umol of enzyme). Put shortly: (§2)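 Human liver MAO A expressed in yeast, purified. Initial oxidation rates measured polarographically (O2 uptake) at 30 °C in sodium phosphate buffer, pH 7.2, with 0.2% (w/v) Brij-35. Enzyme was added last to start the reaction, and its amount was set so rates were read within 60-120 s. Vmax came from double-reciprocal plots. TN was Vmax divided by flavin content. Flavin content was found from the optical density change on anaerobic reduction by kynuramine.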

The target in series [3] is Amine oxidase [flavin-containing] A (Homo sapiens) (UniProt P21397). Kind of series: Ratio between TN and Km against MAO A.
The target in series [4] is T1, Amine oxidase [flavin-containing] B. Kind of series: Ratio of turnover number(TN)and Km for MAO B. The settings on record: cattle. Put shortly: as §1
For series [5] the target is unchanged. Briefly: Ratio between TN and Km against MAO B. The settings on record: cattle. Put shortly:
as §1

The target in series [6] is T3, MAO A (amine oxidase [flavin-containing] A) (Homo sapiens, UniProt P21397).
T3 sequence (P21397 whole entry): T2 sequence (P21397 whole entry)
Kind of series: Michaelis-Menten constant against MAO A. Put shortly: as §2

Several values for one entry are separate records, joined by “and”; a condition that tells them apart may be missing. Identical values can stand only once.

Take `CN1CC=C(Cc2ccsc2)CC1`: the TN in series [1] stood at 153 min⁻¹; in series [2], 13.3 min⁻¹. For the same compound, the Ratio was 98 in series [3] and 785 in series [4].

In the case of `CN1CC=C(Cc2cccc3ccccc23)CC1`, the TN in series [1] was determined as 89 min⁻¹; in series [2], 443 min⁻¹. Besides, the values for the Ratio in series [3] and in series [4] were 2592 and 105, respectively.

Turning to `CN1CC=C(CCc2cccs2)CC1`, the TN is 51.9 min⁻¹ in series [1] and 42 min⁻¹ in series [2]. In addition, the values for the Ratio in series [3] and in series [4] were 389 and 1059, respectively.

`CN1CC=C(Cc2ccccc2)CC1`: the values for the TN in series [1] and in series [2] were 193 min⁻¹ and 9.2 min⁻¹, respectively. In addition, the Ratio in series [3] stood at 139; in series [4] it was 1250.

Regarding `CN1CC=C(Cc2ccc3ccccc3c2)CC1`, the TN stood at 274 min⁻¹ in series [1] and 121 min⁻¹ in series [2]. For the same compound, the Ratio in series [3] is given as 3344; in series [4] it was 326.

For `CN1CC=C(c2cccs2)CC1`, the TN in series [1] stood at 12 min⁻¹; in series [2] it was 5.21 min⁻¹. For the same compound, the Ratio in series [3] is listed as 28; in series [4], 71.

As to `NCCC(=O)c1ccccc1N` [KYNURAMINE], the TN in series [1] stood at 165 min⁻¹; in series [2], 146 min⁻¹. Moreover, the Ratio in series [3] is recorded as 860; in series [5], 1964.

Take `CN1CC=C(c2ccsc2)CC1`: the values for the TN in series [1] and in series [2] were 4.17 min⁻¹ and 8.14 min⁻¹, respectively. The Ratio in series [3] was 80 and 160.

As for `CN1CC=C(c2cccc3ccccc23)CC1`, the results for the TN in series [1] and in series [2] were 55 min⁻¹ and 140 min⁻¹, respectively. Further, the Ratio in series [3] is reported as 1893; in series [4], 500.

As to `CN1CC=C(Cc2cccs2)CC1`, the TN turned out to be 337 min⁻¹ in series [1] and 8.4 min⁻¹ in series [2]. For the same compound, the Ratio in series [3] turned out to be 175; in series [4], 3270.

For the compound `CN1CC=C(CCc2ccccc2)CC1`, the values for the TN in series [1] and in series [2] were 61 min⁻¹ and 137 min⁻¹, respectively. Further, the Ratio was 1120 in series [3] and 1130 in series [4].

For `CN1CC=C(c2ccccc2)CC1`, the TN in series [1] came to 204 min⁻¹; in series [2], 20 min⁻¹. For the same compound, the Ratio is 143 in series [3] and 523 in series [4]. In addition, in series [6], the Michaelis constant (Km) – broadly, the concentration of substrate that gives half-maximal velocity – was 140 µM.

On to `CN1CC=C(CCc2ccc3ccccc3c2)CC1`, for which the TN in series [1] was 79 min⁻¹; in series [2] it was 95.9 min⁻¹. In addition, the Ratio in series [3] was 2225; in series [4] it was 76.

Regarding `CN1CC=C(CCc2cccc3ccccc23)CC1`, the TN worked out at 80 min⁻¹ in series [1] and 244 min⁻¹ in series [2]. In addition, the Ratio was determined as 3187 in series [3] and 62 in series [4].

On to `NCc1ccccc1` [BENZYLAMINE], for which the TN is 283 min⁻¹ in series [1] and 10 min⁻¹ in series [2]. The Ratio in series [3] is on record as 13; in series [4], 963.

As for `CN1CC=C(c2ccc3ccccc3c2)CC1`, the values for the TN in series [1] and in series [2] were 73.5 min⁻¹ and 10.2 min⁻¹, respectively. Also, the Ratio in series [3] is given as 2216; in series [4], 101.

Regarding `CN1CC=C(CCc2ccsc2)CC1`, the TN in series [1] amounted to 50.7 min⁻¹; in series [2], 29.7 min⁻¹. The Ratio in series [3] is given as 228; in series [4], 890.
